Reference: the EternaBench riboswitch data

Tested on: MS2 coat protein
Experiment: apparent Kd, MS2 coat protein; higher = weaker binding; RNA-MaP array; FMN 200 µM where present
How it was run: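 Designs on Illumina sequencing-chip clusters, transcribed by stalled E. coli RNA polymerase, were exposed to SNAP-549-labelled MS2 coat protein in doubling steps from 0.7 or 1.5 nM up to 3 µM, without and then with constant ligand. The buffer held 100 mM Tris-HCl pH 7.5, 80 mM KCl, 4 mM MgCl2, BSA, DTT, yeast tRNA and Tween-20. Apparent Kd values are medians of filtered per-cluster binding-curve fits to green signal normalised to red-channel RNA signal and control-cluster median Fmax.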

[1] = designed as: OFF switch for flavin mononucleotide, no ligand
[2] = ligand present: flavin mononucleotide, designed as: OFF switch for flavin mononucleotide
[3] = designed as: ON switch for flavin mononucleotide, no ligand
[4] = ligand present: flavin mononucleotide, designed as: ON switch for flavin mononucleotide

Sequence | apparent Kd [1] | apparent Kd [2] | apparent Kd [3] | apparent Kd [4]
UAUAUACAUGAGGAUCACCCAUGUCAGGAUAUUAGAUAUAUAUAUACAUAUAAUUAUUUAAGAAGGGACACUAA | 43.8 nM | 46 nM |  | 
UCAAAGAGAUCGAACGGGAGGCGUAAGGAUAUGCACAUGAGGAUCACCCAUGUCUACGAAAGUAGGCAGAAGGUACGCGGGAUU |  |  | 253 nM | 30.6 nM
GUAGCAAUCGGAGGAUAUUCAUUAAACAUGAGGAUCACCCAUGUAAAUUUGGGAGAAGGCCGAUUGCUACAAGAGCGAAAGCUC |  |  | 22.9 nM | 6.1 nM
GCGGUACAUGAGGAUCACCCAUGUCAGGAUAUCCGCUGUUUGUUGAUUGGCAGGCGGUGGAGAAGGGACUUCGC | 35.2 nM | 33.4 nM |  | 
UUGUUACAUGAGGAUCACCCAUGUGAGGAUAUGGUUCGGUACUGUCCUGUCGCGUACUCCAGAAGGCACAUGUU | 63.6 nM | 182 nM |  | 
UGGUGCUAGGGAGGAUAUGGGAAGAUACAUGAGGAUCACCCAUGUUUAAGAAUGCCGAGAGGCAACUAGAAGGCCCUAGUACCU |  |  | 457 nM | 20.9 nM
GUGCCUUGGGAGAAGGCAGUAUGCAAAGCAUCCUGAGGAUAUUCAUACCGGAAACGGACAUGAGGAUCACCCAUGUGGCACAAA |  |  | 864 nM | 57 nM
AAUUGCCUAGGAUAUACUUGGGCCCGCUCAUACUCCAAUGGACAUGAGGAUCACCCAUGUAGAAGGAGGACCCA | 17.2 nM | 39.4 nM |  | 
GAGCUAUGAGGAUAUGCAUAUAUACGGUUUCGUGUGGUACUACAUGAGGAUCACCCAUGUAGAAGGCGUGGCAG | 17.4 nM | 17.9 nM |  | 
UGUUAAUAUCGAGGAUAUGUCUAGACACAUGAGGAUCACCCAUGUAUGUGUAUAGAAGGCGAUAUUAACAGCAUGUUACAUGCG |  |  | 37.2 nM | 17.4 nM
AUUUUGUCAGGAUAUGAGUAGUAGGACGAAAGUGUUAUUAUUUAGAAGGGACAUGAGGAUCACCCAUGUUUCUC | 12.3 nM | 15.8 nM |  | 
CUGAUGUUAGGAUAUCAGGUCGCGCACGAAGGCGCGCGGCAUGAGAAGGAACAUGAGGAUCACCCAUGUGACGA | 48.4 nM | 145 nM |  | 
GUCCUUUCUGAGGAUAUUAUCUGGUUCGAUUGAUAAGAAGGCAGUACAUGAGGAUCACCCAUGUGGGUCGUCUG | 31.6 nM | 69.5 nM |  | 
GGGUACAUCGGAGGAUAUCAUGUAGAUACAUGAGGAUCACCCAUGUCGAUGGAGACAUCGGAGAUUGAGAAGGCCGAUGUACCG |  |  | 272 nM | 10.1 nM
GCAUGACAAAGUCAUGCAUAACGAACAUGAGGAUCACCCAUGUAGGAUAUGCUACUCAAAGAGUAGCAGAAGGACAUGUGUCUU | 31.1 nM | 160 nM |  | 
UGCGAUGCAGUUGGCCCUGGGCGAGAGGAUAUGGGCAGCGGGACAUGAGGAUCACCCAUGUUCUCUCAGAAGGCUCGAGCAGGC |  |  | 256 nM | 91.6 nM
UUUACAUGAGGAUCACCCAUGUUAAAAUAAUUAAUUAUAAGUGAGGAUAUAUAAAUUAUAAAAUUGUAGAAGGCACUGGGUAUU |  |  | 22 nM | 23.4 nM
AAGGAUAGAGGAUAUACAUAGAUACAGAUUCAUGUGGAACUACAUGAGGAUCACCCAUGUAGAAGGCUAUCCUA | 40.1 nM | 262 nM |  | 
UGUCGGAGCAGAGGAUAUUACAUGAGGAUCACCCAUGUAUGAACCGAUAGCUGGAAACAGCAAUGUAAGAAGGCUGCUCCGACA | 19 nM | 258 nM |  | 
UGUCGGAGCAGAGGAUAUUACAUGAGGAUCACCCAUGUAUGAACCAAUAGCUGGAAACAGCAAUGUAAGAAGGCUGCUCAGACA | 11.9 nM | 137 nM |  | 
UACUUGUCAGGAUAUCUUACAUUAACAUCGUAGUUACAAUUGGAGAAGGGACAUGAGGAUCACCCAUGUUUGGC | 25.8 nM | 34.5 nM |  | 
GAUCGAGAACUCACGGCGUUGCACAUGAGGAUCACCCAUGUGCAGGAUAUGGCCGCCGUCGGAGGCCAGAAGGGCACAGUAGGU | 10.2 nM | 20 nM |  | 
AGAUAGUGGUGAGGAUAUCAGAAUAGAAAGAAAUGAGAAGGCACACAUGAGGAUCACCCAUGUGAGUUCUUGAGAUUACAUGGU | 18.4 nM | 34.2 nM |  | 
UAAACACCCUCAUGUGCCUGAGGACAUGAGGAUCACCCAUGUGAGGAUAUAGCCAUUAAAUCUAACUAGAAGGUAUAGGAAAUC | 651 nM | 190 nM |  | 
UUACAUACAAAGGUACAUGAGGAUCACCCAUGUUUGUUGGGAAGAAGGGUAACAGUACUACAUUUAUAGGAUAUUUCACAAAUA |  |  | 95.5 nM | 64 nM
UGAGCUGAAGGAUAUGCGUAAUCUCGGUGACGAGUAGAUCUACAUGAGGAUCACCCAUGUAGAAGGUCAGUUCU | 15.5 nM | 17.5 nM |  | 
AUAUAUAUAUCAGGAUAUGGACAGGCCUGUUCGUAUUAAGACAUUAACAUGAGGAUCACCCAUGUCCAGAAGGGAUAUAUAUAU | 109 nM | 86.9 nM |  | 
UGGCGUAUCGAAGGAUAUCUGGGCUUACUCGGAGGAUCGACAUGAGGAUCACCCAUGUAUGACCAAGAGAAGGUCGAGGACGUA | 141 nM | 253 nM |  | 

Sequence | apparent Kd [1] | apparent Kd [2] | apparent Kd [3] | apparent Kd [4]
GGAUUACAUGAGGAUCACCCAUGUGAGGAUAUCGAUGUCCUCAAUAAAGUGCGGGACUCGAGAAGGCACUUGGA | 63 nM | 83 nM |  | 
GGCGGCGCGGGCCACCGCAGGGCCAGAAGGACAUGAGGAUCACCCAUGUGGCAGGACAGGGCGGUGUAGGAUAUGGCAGGCUGG | 8.35 nM | 10.6 nM |  | 
CCACUGAUACCUUGGCCGCUACAUGAGGAUCACCCAUGUCGUGAGGAUAUCCCACCAUACUGUUAGGAGAAGGCGCGUAUGGGC | 11 nM | 17.2 nM |  | 
GCACAUGAUACAGGAUAUGUUUAGGAUUUUAUAUACAGUUAUUUUAUUUUGACAGAAGGGUAUACAUGAGGAUCACCCAUGUGC | 87.2 nM | 58.1 nM |  | 
GCCAUCGCAUGAGGAUAUGCUCCGGUUUCCGGAGCAGAAGGCAUGUCGUAAGACAUGAGGAUCACCCAUGUAGUUAAGAUGGCA |  |  | 1100 nM | 54.7 nM
AAACAUGUCCGAGGAUAUCUGGAAACAUUUUCAAGAGAAGGCGGACAUGAGGAUCACCCAUGUCUCUCCUCAUCAAAUCCAAUU | 8.37 nM | 51.1 nM |  | 
GAAUGCCUGUCGAUGCUCGACAUGAGGAUCACCCAUGUAUAGCAGGAUAUGCAGAACUGACUCGUGCAGAAGGGCUAUACCUAA | 18.8 nM | 47.7 nM |  | 
CAGAAGUCAGGAUAUCCUGCUCGUCACUUGCGUGAUGAGUAGGAGAAGGGACAUGAGGAUCACCCAUGUAAAGG | 144 nM | 411 nM |  | 
ACCAAUGCAGGAUAUACAUGAGGAUCACCCAUGUAUAACCUACAUAGAUGAUUAUCAUGUAGAAGGGCAUUGGA | 11.7 nM | 8.43 nM |  | 
UCAAGUAUGUAGGAUAUCGAUGUCGAAAGACAUCGAGAAGGACGUACAUGAGGAUCACCCAUGUAACUUGCAUG | 296 nM | 270 nM |  | 
GGAUGACAUAGUCAUCAGUAACGAACAUGAGGAUCACCCAUGUAGGAUAUGCUACUCAACGAGUAGCAGAAGGACAUGUGUCUU | 27.4 nM | 135 nM |  | 
ACGAGCAAGAUUAUUAUGAAUAAACAUGAGGAUCACCCAUGUAAGGAUAUGCAGUGGAAUACACUGCAGAAGGUACAUAGCUCG | 11.3 nM | 44.2 nM |  | 
GUCUUUUUACAGAAGGUGUUUUACAUGAGGAUCACCCAUGUUUAUAUGUUUAAAUUUGAUAUUUACAAGGAUAUGUACUAAUCU |  |  | 25.3 nM | 17.4 nM
AGCGAACAUGAGGAUCACCCAUGUGAAAAACAUAGAGGAUAUGUCGCAUGAGUGUAAAAGACAGAAGGCUAUCGCA |  |  | 225 nM | 54.8 nM
AAAGCAACAUGAGGAUCACCCAUGUAGGAUAUCGCUAUUGUAAUCAUGAAACAUGAUUACAAUAGCGAGAAGGACAUAUGGCCC | 10.8 nM | 31.7 nM |  | 
UGAUCGAAAGAUCAUAGAUUCUGCUAGGAUAUGCAGAAGUUGCGCUUUACAUGAGGAUCACCCAUGUAGAAGGAGUAGAGUCUA | 6.59 nM | 6.78 nM |  | 
CAUCUGGUGCAGAAGGGACAUAGGGUCCUUUGGUCGCUAAGUAUCCCACAUGAGGAUCACCCAUGUCAGGAUAUGUAUCUGGAU | 15.9 nM | 30.1 nM |  | 
AGGAAACAUGAGGAUCACCCAUGUAAAGAUGGGCGAGGAUAUCGAAAGAAAAGAAAGAAACGAGAAGGCGCAAAAG |  |  | 305 nM | 72.1 nM
AUCCGACAUGUAGGAUAUGCGUGGCGAAGCUAUGCAGAAGGACAUGAGGAUCACCCAUGUUUUACCGUCUGCGUACAGACGGUG | 286 nM | 240 nM |  | 
CGCUGUCUCGCAGGAUAUGCAUUGGAUUACAAUGCAGAAGGGCGAUUACAUGAGGAUCACCCAUGUGUUGACAGUGAAGAAUAG |  |  | 96.6 nM | 22.2 nM
GACUGAUUGUAGAAGGUACUUGAAUAUAUAUUUUAUCUCAUGUGACAUGAGGAUCACCCAUGUAGUAAGGAUAUACAUAUCACA |  |  | 52.9 nM | 42.2 nM
AAUAUGUUAGGAUAUGCGAAGUCAGGACACACACUGACGAAGCAGAAGGAACAUGAGGAUCACCCAUGUAAAAA | 27.3 nM | 31.4 nM |  | 
GGGUACAUCGGAGGAUAUCAUGUAAAUACAUGAGGAUCACCCAUGUAGAUGGAGACAUCGGAGAUUGAGAAGGCCGAUGUACCG |  |  | 7.69 nM | 5.84 nM
UGCAUGUAAGGAUAUGCACUGCGCGAGCCUGGCUCGCAAAGGCAGAAGGUACAUGAGGAUCACCCAUGUGAGAA | 91.5 nM | 99.7 nM |  | 
GGGCGUUGGGAGAAGGUACAUUAAAUUAGUUUAACAUGAGGAUCACCCAUGUAAGGAUAUCCCAUCGUGUAAUAUUAUACAGCC | 11 nM | 13.8 nM |  | 
AGCAACAUGAGGAUCACCCAUGUUGGUUCGAAAACGGACUCACAGGAUAUGCAGCGUGAUCGCUCGCAGAAGGGUGCGUCCUCA |  |  | 51.2 nM | 38.7 nM
GAACGUGAUGUAAGGAUAUGUAGCCAUCGAGGCGUAUAGAAGGUACAUGAGGAUCACCCAUGUGAGCUCGUUAU | 36.7 nM | 44.6 nM |  | 
